From ChEMBL document CHEMBL2311306, “The precise chemical-physical nature of the pharmacore in FK506 binding protein inhibition: ElteX, a New class of nanomolar FKBP12 ligands” (J Med Chem, 2013)

What was measured:
[1] = target: Peptidyl-prolyl cis-trans isomerase FKBP1A (Homo sapiens) (UniProt P62942); experiment: Binding affinity to FKBP12 PPI domain (unknown origin) in water bulk solution by fluorescence spectrophotometric analysis relative to FK506
[2] = target: Peptidyl-prolyl cis-trans isomerase FKBP1A (Homo sapiens) (UniProt P62942); experiment: Apparent binding affinity to FKBP12 PPI domain (unknown origin) in PBS at pH 7 by fluorescence spectrophotometric analysis relative to FK506
Procedure, shortened: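 FKBP12, final 1 µM, diluted from a PBS stock (pH 7.4, 0.15 M NaCl) into phosphate buffer at 15 °C. Ligand 1–200 nM, final DMSO <0.3% v/v. Intrinsic Trp fluorescence quenching: excitation 280 nm, emission 325 nm, ligand-only spectra subtracted. Apparent Kd fitted from intensity versus ligand concentration, expressed as ratio to FK506 under identical conditions. At least 2 replicates, 3–4 at low concentrations.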

Peptidyl-prolyl cis-trans isomerase FKBP1A (Homo sapiens), sequence (P62942 whole entry, the tested form may be a part): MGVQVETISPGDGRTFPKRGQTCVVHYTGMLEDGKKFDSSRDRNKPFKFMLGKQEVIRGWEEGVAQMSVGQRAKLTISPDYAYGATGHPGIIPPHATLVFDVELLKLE

C=CC[C@@H]1/C=C(\C)C[C@H](C)C[C@H](OC)[C@H]2O[C@@](O)(C(=O)C(=O)N3CCCC[C@H]3C(=O)O[C@H](/C(C)=C/[C@@H]3CC[C@@H](O)[C@H](OC)C3)[C@H](C)[C@@H](O)CC1=O)[C@H](C)C[C@@H]2OC
Ratio [1]: 1

CO[C@H]1C[C@@H]2CC[C@@H](C)[C@@](O)(O2)C(=O)C(=O)N2CCCC[C@H]2C(=O)O[C@H]([C@H](C)C[C@@H]2CC[C@@H](O)[C@H](OC)C2)CC(=O)[C@H](C)/C=C(\C)[C@@H](O)[C@@H](OC)C(=O)[C@H](C)C[C@H](C)/C=C/C=C/C=C/1C
Ratio [1]: 0.5

CCC[C@H](CCc1ccccc1)OC(=O)[C@@H]1CCCCN1C(=O)C(=O)c1ccccc1
Ratio [1]: 1.6

CCC(C)(C)C(=O)C(=O)N1CCCC[C@H]1C(=O)O[C@H](CCc1ccccc1)c1ccccc1
Ratio [1]: 25

CCC(C)(C)C(=O)C(=O)N1CCCC[C@H]1C(=O)O[C@@H](CCc1ccccc1)c1ccccc1
Ratio [1]: 750

CCCC(CCc1ccccc1)NC(=O)[C@@H]1CCCCN1C(=O)C(=O)c1ccccc1 (mixture of isomers)
Ratio [1]: 5

COc1cc(OC)c(C(=O)C(=O)N2CCCC[C@H]2C(=O)OC(CCCc2ccccc2)CCCc2ccncc2)c(OC)c1 (some centres undefined)
Ratio [1]: 1.2

CCC[C@@H](CCc1ccccc1)OC(=O)[C@@H]1CCCCN1C(=O)C(=O)c1ccccc1
Ratio [1]: 1.1

O=C(C(=O)N1CCCC[C@H]1C(=O)NCCCc1ccccc1)c1ccccc1
Kd(app) [2]: 0.5
